Holding throughout (type): functional
The test system of one test is HOP-62. In words: Growth inhibition of human HOP62 cells at 10^-5 M after 48 hrs by Sulforhodamine B assay relative to control. As to conditions: HOP-62, 48 h, read-out: GI. In short, it runs like this:
(§1)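 Single-dose screen at 10⁻⁵ M. Cells are preincubated 24 h at 37 °C in 5% CO2, then exposed to the compound, diluted from a DMSO stock into medium with gentamicin, for 48 h. Adherent cells are fixed with cold TCA (final 10%) and suspension cells with TCA (final 16%). Cells are stained with 0.4% SRB in 1% acetic acid and bound dye is read at 515 nm. Percent growth inhibition is taken against control wells and time-zero plates.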
On the technique in general: Sulforhodamine B stains cellular protein and so reports cell mass.

In a further test the test system is MOLT-4. Put plainly: Growth inhibition of human MOLT4 cells at 10^-5 M after 48 hrs by Sulforhodamine B assay relative to control. As to conditions: MOLT-4, 48 h, read-out: GI. In short, it runs like this: (§2)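 Single-dose primary screen at 10⁻⁵ M across 49 lines. Cells were plated 24 h beforehand, with a TCA-fixed time-zero plate, then exposed 48 h at 37 °C, 5% CO2. Cells were fixed with cold TCA, stained with SRB and read at 515 nm. Percent growth was calculated against time-zero and untreated-control absorbances.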

A further test has as its system RXF 393. In words: Growth inhibition of human RXF393 cells at 10^-5 M after 48 hrs by Sulforhodamine B assay relative to control. The following applies: RXF 393, 48 h, read-out: GI. In short, it runs like this: as §2
Another test has as its system HL-60(TB). Put plainly: Growth inhibition of human HL-60(TB) cells at 10^-5 M after 48 hrs by Sulforhodamine B assay relative to control. The following applies: HL-60, 48 h, read-out: GI. In short, it runs like this:
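First-stage single-dose screen at 10⁻⁵ M. Cells pre-incubated 24 h at 37 °C, 5% CO2, then exposed to drug for 48 h. Settled cells fixed with TCA (final 16%), SRB-stained and read at 515 nm. Percentage growth inhibition is derived from treated, untreated control and time-zero absorbances.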

Another test concerns SR. In words: Growth inhibition of human SR cells at 10^-5 M after 48 hrs by Sulforhodamine B assay relative to control. As to conditions: read-out: GI. In short, it runs like this: as §2
The test system of a further test is 786-0. In words: Growth inhibition of human 786-0 cells at 10^-5 M after 48 hrs by Sulforhodamine B assay relative to control. As to conditions: 786-0, 48 h, read-out: GI. In short, it runs like this:
as §1

The subject of the next test is SW-620. In words: Growth inhibition of human SW620 cells at 10^-5 M after 48 hrs by Sulforhodamine B assay relative to control. As to conditions: SW-620, 48 h, read-out: GI. In short, it runs like this:
as §2

In another test the test system is NCI-H460. Put plainly: Growth inhibition of human NCI-H460 cells at 10^-5 M after 48 hrs by Sulforhodamine B assay relative to control. The following applies: NCI-H460, 48 h, read-out: GI. In short, it runs like this:
as §2

In test [1] the test system is SF-295. In words: Growth inhibition of human SF295 cells at 10^-5 M after 48 hrs by Sulforhodamine B assay relative to control. The following applies: SF-295, 48 h, read-out: GI. In short, it runs like this:
as §2

The test system of a further test is HOP-92. In words: Growth inhibition of human HOP92 cells at 10^-5 M after 48 hrs by Sulforhodamine B assay relative to control. As to conditions: HOP-92, 48 h, read-out: GI. In short, it runs like this:
as §1

The next test has as its system MDA-MB-231. In words: Growth inhibition of human MDA-MB-231 cells at 10^-5 M after 48 hrs by Sulforhodamine B assay relative to control. The following applies: MDA-MB-231, 48 h, read-out: GI. In short, it runs like this: as §1
Test [2] concerns DU-145. In words: Growth inhibition of human DU145 cells at 10^-5 M after 48 hrs by Sulforhodamine B assay relative to control. As to conditions: DU-145, 48 h, read-out: GI. In short, it runs like this:
as §1

The test system of the next test is HT-29. Put plainly: Growth inhibition of human HT-29 cells after 48 hrs by Sulforhodamine B assay. As to conditions: HT-29, 48 h. In short, it runs like this: (§3)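 Five-concentration SRB assay using 10-fold or ½-log serial dilutions from a DMSO stock. Exposure is 48 h at 37 °C in 5% CO2 after 24 h preincubation. TCA fixation is followed by SRB staining and a reading at 515 nm. Percentage growth is computed from time-zero, control and treated absorbances. GI50 is the concentration where [(Ti−Tz)/(C−Tz)]×100 = 50, read from the plot against log concentration.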

The test system of a further test is A549. Put plainly: Growth inhibition of human A549/ATCC cells after 48 hrs by Sulforhodamine B assay. The following applies: A549, 48 h. In short, it runs like this: as §3
The test system of the next test is T47D. In words: Growth inhibition of human T47D cells after 48 hrs by Sulforhodamine B assay. In short, it runs like this:
(§4)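 Cells were preincubated 24 h at 37 °C, 5% CO2, and a time-zero plate was TCA-fixed. Five concentrations were made by serial dilution from a DMSO stock (400-fold the top concentration) and incubated 48 h. Adherent cells were fixed with 10% final TCA and suspension cells with 16%. Plates were stained with 0.4% SRB and read at 515 nm. GI50 is the concentration giving 50% reduction in net protein increase versus control.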

The test system of another test is SK-OV-3. Put plainly: Growth inhibition of human SKOV3 cells after 48 hrs by Sulforhodamine B assay. As to conditions: SK-OV-3, 48 h. In short, it runs like this:
as §4

Another test relates to SF-539. Put plainly: Growth inhibition of human SF539 cells after 48 hrs by Sulforhodamine B assay. As to conditions: SF-539, 48 h. In short, it runs like this:
as §4

A further test has as its system MCF7. Put plainly: Growth inhibition of human MCF7 cells after 48 hrs by Sulforhodamine B assay. The following applies: MCF7, 48 h. In short, it runs like this:
as §3

The next test concerns UO-31. In words: Growth inhibition of human UO31 cells after 48 hrs by Sulforhodamine B assay. The following applies: UO-31, 48 h. In short, it runs like this:
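Five-concentration stage in the […]-cell-line panel, using 10-fold or ½-log serial dilutions made from a DMSO stock (400-fold). Cells were preincubated 24 h at 37 °C, then drug-exposed 48 h. A time-zero plate was fixed with TCA at dosing, adherent cells were fixed with cold TCA (10% final), and protein was stained with SRB, absorbance 515 nm. GI50 was where [(Ti−Tz)/(C−Tz)]×100 = 50, from the percent growth vs log concentration plot, expressed as log10 GI50.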

In another test the test system is HCT-116. In words: Growth inhibition of human HCT116 cells after 48 hrs by Sulforhodamine B assay. The following applies: HCT-116, 48 h. In short, it runs like this: as §3
For another test, the system named is SNB-19. In words: Growth inhibition of human SNB19 cells after 48 hrs by Sulforhodamine B assay. As to conditions: SNB-19, 48 h. In short, it runs like this:
as §4

A further test deals with LOX IMVI. Put plainly: Growth inhibition of human LOXIMVI cells after 48 hrs by Sulforhodamine B assay. In short, it runs like this:
as §3

The nature of test [3]: Growth inhibition of human NCI-ADR-RES cells after 48 hrs by Sulforhodamine B assay. In short, it runs like this: as §4
A further test relates to OVCAR-4. In words: Growth inhibition of human OVCAR4 cells after 48 hrs by Sulforhodamine B assay. The following applies: OVCAR-4, 48 h. In short, it runs like this: as §4
Test [4] deals with DU-145. In words: Growth inhibition of human DU145 cells after 48 hrs by Sulforhodamine B assay. The following applies: DU-145, 48 h. In short, it runs like this: as §3
The subject of a further test is Malme-3M. Put plainly: Growth inhibition of human MALME-3M cells after 48 hrs by Sulforhodamine B assay. In short, it runs like this: as §3
Test [5] concerns SF-295. In words: Growth inhibition of human SF295 cells after 48 hrs by Sulforhodamine B assay. As to conditions: SF-295, 48 h. In short, it runs like this: as §4

In the case of `c1ccc(N2CCN(c3nc(-c4ccncc4)nc4sc5c(c34)CCCCCC5)CC2)cc1`, the inhibition of growth at 10 µM with HOP-62 was -5.44%; with MOLT-4, 4.82%; in the test with RXF 393 it was 0.87%; with HL-60(TB) it was 2.53%; in the test with SR, 5.99%; in the test with 786-0, 1.77%. Besides, the inhibition of growth at 10 µM in the test on SW-620 is -9.11%; in the test with NCI-H460, -6.17%; in the test with SF-295 [1], 6.51%; with HOP-92, 33.3%; in the test with MDA-MB-231, 2.4%; with DU-145 [2] it was -4.95%.
Turning to `c1ccc(N2CCN(c3nc(-c4ccccn4)nc4sc5c(c34)CCCCCC5)CC2)cc1`, the inhibition of growth at 10 µM is 36.2% with HOP-62; 47.9% with MOLT-4; 32.2% in the test with RXF 393; 10.7% in the test with 786-0; 24% with SW-620; 46% in the test with NCI-H460. The inhibition of growth at 10 µM came to 54.8% in the test with SF-295 [1], 26.8% in the test on HOP-92, 22.4% with MDA-MB-231 and 21.1% in the test on DU-145 [2].
For orientation: GI50 means the concentration giving 50% growth inhibition. A low value points to greater sensitivity of the cells. In the case of `c1ccc(-c2nc(N3CCOCC3)c3c4c(sc3n2)CCCCCC4)nc1`, the GI50 was 6.03 µM with HT-29; 3.55 µM in the test on A549; 4.47 µM in the test with T47D; 9.33 µM with SK-OV-3; 12.9 µM with SF-539; 3.02 µM with MCF7. For the same molecule, the concentration for 50% growth inhibition (GI50) is 1.17 µM with UO-31; 3.72 µM in the test with HCT-116; 8.32 µM with SNB-19; 5.25 µM in the test with LOX IMVI; 0.832 µM in [3]; 4.9 µM in the test on OVCAR-4. In addition, the GI50 with DU-145 [4] is 6.92 µM; in the test with Malme-3M, 3.31 µM; with SF-295 [5], 3.39 µM.
